DNMT1 block: human DNMT1 methyltransferase inhibitors, primary screen, biochemical, molecular beacon, fluorescence, HinP1I cleavage, uHTS | DNA (cytosine-5)-methyltransferase 1 (Homo sapiens), P26358 | actives 0.83% (n = 360,000) | inhibition (reported as % activation of signal), % at 10 µM; in the data active = inhibition above about 50%
Target sequence (P26358 504-1616 limits assumed): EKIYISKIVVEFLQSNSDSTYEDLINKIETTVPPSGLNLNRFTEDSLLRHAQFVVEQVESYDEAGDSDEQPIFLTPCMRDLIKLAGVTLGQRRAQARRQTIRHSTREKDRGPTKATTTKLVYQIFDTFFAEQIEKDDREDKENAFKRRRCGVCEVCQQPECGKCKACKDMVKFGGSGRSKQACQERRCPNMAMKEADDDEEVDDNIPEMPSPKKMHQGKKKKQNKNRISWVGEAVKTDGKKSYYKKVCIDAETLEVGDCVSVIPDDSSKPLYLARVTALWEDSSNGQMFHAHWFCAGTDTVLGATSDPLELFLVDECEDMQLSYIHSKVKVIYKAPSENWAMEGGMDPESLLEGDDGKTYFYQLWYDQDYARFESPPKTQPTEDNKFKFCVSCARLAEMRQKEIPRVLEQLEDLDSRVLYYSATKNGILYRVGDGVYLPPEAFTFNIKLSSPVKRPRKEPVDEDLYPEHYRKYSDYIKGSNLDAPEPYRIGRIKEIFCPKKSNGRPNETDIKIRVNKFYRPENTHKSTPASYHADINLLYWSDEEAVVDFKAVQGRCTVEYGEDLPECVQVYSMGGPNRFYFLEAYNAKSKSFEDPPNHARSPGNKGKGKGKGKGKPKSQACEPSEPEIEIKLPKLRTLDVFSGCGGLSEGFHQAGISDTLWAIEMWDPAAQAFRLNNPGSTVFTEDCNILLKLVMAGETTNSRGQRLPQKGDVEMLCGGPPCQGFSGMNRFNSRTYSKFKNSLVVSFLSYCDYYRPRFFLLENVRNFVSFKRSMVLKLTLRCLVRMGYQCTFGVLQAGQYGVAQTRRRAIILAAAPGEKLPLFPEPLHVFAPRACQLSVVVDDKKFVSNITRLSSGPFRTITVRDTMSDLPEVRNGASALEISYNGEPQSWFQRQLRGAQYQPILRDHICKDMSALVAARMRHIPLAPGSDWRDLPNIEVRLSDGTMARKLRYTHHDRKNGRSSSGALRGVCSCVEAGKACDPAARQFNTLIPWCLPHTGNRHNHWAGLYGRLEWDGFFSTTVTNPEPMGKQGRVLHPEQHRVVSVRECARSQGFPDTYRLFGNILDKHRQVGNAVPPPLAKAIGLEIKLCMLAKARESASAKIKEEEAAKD
STEP block: STEP phosphatase inhibitors, primary screen, biochemical, fluorescence intensity, uHTS | inhibition, % at 20 µM | Tyrosine-protein phosphatase non-receptor type 5 (Homo sapiens), P54829 | AID 588621, 2011 | recombinant STEP, OMFP fluorogenic substrate | actives 0.25% (n = 360,000);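 active = inhibition at 20 µM, scaled per plate between control wells, above about 37%, limit read from the data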;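 note: 0% = DMSO with enzyme and substrate and 100% = substrate only without enzyme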
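Material: STEP (striatal-enriched tyrosine phosphatase) enzyme, cell-free | Medium: 50 mM Bis-Tris pH 6.0 with 2.5 mM DTT and 0.005% Tween 20 | Read-out: Percent inhibition scaled to no-enzyme and uninhibited-enzyme controls, plate-pattern corrected | Signal: Fluorescence read at 480 nm ex / 540 nm em | Times: 20 min reaction, room temperature, in the dark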
Scp-1 inhibitor: Scp-1 phosphatase inhibitors, primary screen, biochemical, colorimetric, uHTS; inhibition, % at 20 µM; actives 0.88% (n = 340,000); Recombinant Scp1, phosphopeptide, malachite green phosphate absorbance; Carboxy-terminal domain RNA polymerase II polypeptide A small phosphatase 1 (Homo …; AID 493091, 2011;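 active = inhibition above about 50% at 20 µM, limit read from the data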;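 note: plate controls were DMSO wells with enzyme for no effect and wells lacking enzyme for full effect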
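Test system – truncated SCP-1 phosphatase (76-261aa) · Reagent – Phosphorylated 17-residue peptide substrate · Incubation – 45 min room-temperature reaction, 5 min colour, 30 min stabiliser · Detection – colorimetric phosphate reagent with accelerator and stabiliser, absorbance at 630 nm · Measure – % inhibition at 20 µM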
SUMO1 PPI mod: modulators of SUMO1 protein-protein interactions, primary screen, biochemical, uHTS | Small ubiquitin-related modifier 1 (Homo sapiens), P63165 | SUMO1 binding to a labelled peptide, TR-FRET, 1 h | inhibition, % at 20 µM | actives 0.33% (n = 360,000) | AID 602429, 2012; in the data active = inhibition above about 37%
LMPTP inh: LMPTP phosphatase inhibitors, primary screen, biochemical, fluorescence intensity, uHTS; actives 0.22% (n = 360,000); Low molecular weight phosphotyrosine protein phosphatase (Homo sapiens), P24666; recombinant LMPTP-A, OMFP fluorogenic substrate; inhibition, % at 20 µM;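 active = compounds that cut the enzyme signal by at least half of the control window in the single-dose screen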;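 note: plate controls were DMSO wells with enzyme plus substrate for no effect and substrate without enzyme for full effect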
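Test system: LMPTP-A, protein tyrosine phosphatase of low molecular weight; Input: 0.625 nM enzyme; Incubation: 50 min dark incubation at room temperature; Signal: endpoint fluorescence intensity from OMFP dephosphorylation; Read-out basis: % inhibition versus control wells.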
GRK2 inh: compounds blocking aptamer binding on GRK2 – biochemical, human GRK2, bead flow cytometry, HTS, primary screen; Beta-adrenergic receptor kinase 1 (Homo sapiens), P25098; FAM-aptamer displacement from GRK2; inhibition of aptamer binding, % at 10 µM; actives 0.59% (n = 330,000);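 active = inhibition of aptamer binding above 40%, roughly 3 SD of noise, on plates passing a quality check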;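 note: median bead fluorescence of bound FAM aptamer so fluorescent compounds give negative values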
Scp1 confirm: Scp-1 phosphatase inhibitors, retest, confirmation, biochemical, colorimetric, single concentration. inhibition, % at 20 µM. AID 540281, 2011. actives 61% (n = 2,500). recombinant SCP-1 catalytic domain, phosphate release, malachite green absorbance. shares compounds with Scp-1 inhibitor;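 note: plate controls were DMSO with enzyme for no effect and buffer wells lacking enzyme for full effect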
Scp-1 MG ctr: colorimetric readout interference by compounds, confirmation, artefact control for Scp-1 inhibitor project, biochemical, single concentration; shares compounds with Scp-1 inhibitor; Colorimetric interference counterscreen, malachite green absorbance 630 nm; apparent inhibition (interference), % at 20 µM; 2,500 tested, under 10 active; AID 540313, 2011;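 note: compounds added after enzyme reaction finished so only phosphate colour detection is probed; plate controls were DMSO wells with completed Scp-1 reaction for no effect and substrate wells lacking enzyme for full effect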
Scp1 DSF: Scp-1 binding by thermal shift, confirmation, orthogonal assay for Scp-1 inhibitor project, biophysical, differential scanning fluorimetry; shares compounds with Scp-1 inhibitor; Recombinant SCP1, Sypro Orange thermal shift Tm; thermal shift relative to vanadate control, % at 40 µM; actives 25% (n = 1,500);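 active = substances whose mean melting-temperature shift, as a percentage of the reference inhibitor's shift, reaches about 5.3%, limit read from the data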;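 note: 0% = Tm of DMSO wells and 100% = Tm with sodium orthovanadate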
An asterisk follows results filed as active; . = no result given. In the library only some 2.1% were active in any assay of this set; here they are far more common.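 Rule for the calls, unless noted: active = inhibition of at least 30% at 20 µM; inactive = the rest.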

SMILES	DNMT1 block	STEP block	Scp-1 inhibitor	SUMO1 PPI mod	LMPTP inh	GRK2 inh	Scp1 confirm	Scp-1 MG ctr	others
COCCCNCCCOc1ccc(C(C)(C)c2ccccc2)cc1	3	2	-12	2	-3	0	.	.
CCc1cccc(NS(=O)(=O)c2ccc3c(c2)NC(=O)CC(=O)N3)c1	0	-6	-8	2	0	4	-11	-15
Clc1nssc1=Nc1nncs1	-17	20	2	-9	33	0	.	.
CS(=O)(=O)N(CC(=O)Nc1ccc2c(c1)OCO2)c1ccc2c(c1)OCO2	-14	-1	-2	2	1	0	.	.
CCOc1ccccc1-c1nc(-c2cc3ccc(C)cc3[nH]c2=O)no1	4	33	57*	0	3	1	39*	-4	Scp1 DSF=-4
O=C(NCc1ccco1)C1CCCN(S(=O)(=O)c2ccc(-n3cnnn3)cc2)C1 (stereo not drawn)	-1	0	76*	14	1	0	69*	-7	Scp1 DSF=3
COc1ccc(NC(=O)N(C)C[C@H]2Oc3ccc(NC(=O)c4ccncc4)cc3C(=O)N([C@H](C)CO)C[C@@H]2C)cc1	12	-1	84*	0	-2	4	15	-13
Cc1ccc(NC(=O)CSCc2ccco2)cc1	4	2	-4	0	-2	1	.	.
Cc1ccc(C(=O)NCc2ccncc2)cc1S(=O)(=O)Nc1cccc(C)c1C	-3	0	-4	5	1	2	.	.
CC1CC(C)CN(C(=O)c2ccc3c(c2)N(Cc2ccccc2)CCS3)C1 (stereo not drawn)	-2	2	79*	2	5	2	0	-13
CC1=NN(c2ccccc2)C(=O)C1C=Nc1ccccc1O (stereo not drawn)	0	3	-15	-16	3	4	.	.
O=C(N/N=C/c1cc(Br)cc(Br)c1O)c1ccncc1	.	.	-3	.	.	1	.	.
NS(=O)(=O)c1ccc(-c2ccc(/C=C3\C(=O)Nc4ccccc43)o2)cc1	.	.	.	.	.	0	.	.
C/C(=N\Nc1nncc2ccccc12)c1ccc(C(C)(C)C)cc1	-2	1	57*	-6	4	0	-7	-5
COc1ccc2cc(C(=O)NCc3ccco3)c(=Nc3ccc(C(=O)O)cc3)oc2c1	1	5	63*	-17	0	0	34*	-20	Scp1 DSF=-3
COc1ccc(S(=O)(=O)N2CCCOC2CNC(=O)C(=O)NCc2ccncc2)cc1 (stereo not drawn)	-1	-3	-5	2	-1	0	.	.
Cc1ccc(S(=O)(=O)NCc2nnnn2-c2ccc(F)cc2)cc1	-5	1	.	-1	-1	.	.	.
CCn1c(SCC(=O)Nc2ccc(F)cc2)nc2ccccc2c1=O	-1	-1	-7	1	0	2	.	.
